Assay outcomes (PubChem BioAssay)
CCR6 antagonist: antagonists of human CCR6 receptor; CHO-K1 CCR6 PathHunter beta-arrestin, luminescence, CCL20-stimulated; inhibition, % at 20 µM; hit rate 0.49% among 340,000; AID 493098;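 active = compounds whose inhibition of the agonist-driven luminescence signal at 20 µM reaches about 50%, limit read from the data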;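 note: cells stimulated with CCL20 at 14 nM final; plate controls were DMSO with CCL20 for no effect and DMSO without agonist for full effect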
EBI2 block: antagonists of human EBI2 receptor; AID 651636; EBI2 beta-arrestin recruitment, luminescence, 7a,25-OHC stimulated; hit rate 0.81% among 360,000; inhibition, % at 5 µM; in the data active = inhibition above about 38%;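 note: enzyme fragment complementation signal reports receptor beta-arrestin coupling in cells; 0% = agonist plus DMSO wells and 100% = wells without agonist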
Target sequence (P32249 whole entry, looked up, the tested form may be a part): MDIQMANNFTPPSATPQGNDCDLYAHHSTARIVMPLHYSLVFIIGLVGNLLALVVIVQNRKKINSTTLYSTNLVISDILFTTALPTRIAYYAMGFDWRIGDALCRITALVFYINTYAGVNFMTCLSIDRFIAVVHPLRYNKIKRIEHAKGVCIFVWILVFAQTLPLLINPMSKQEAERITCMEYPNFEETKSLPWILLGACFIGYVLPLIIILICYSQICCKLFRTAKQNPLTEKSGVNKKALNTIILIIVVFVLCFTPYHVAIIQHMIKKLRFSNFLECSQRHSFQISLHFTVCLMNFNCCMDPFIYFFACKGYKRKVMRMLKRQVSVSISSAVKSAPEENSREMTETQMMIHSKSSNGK
APJ antagonist: APJ receptor antagonism. P35414. CHO-K1 APJ beta-arrestin complementation, luminescence. inhibition, % at 20 µM. hit rate 0.32% among 330,000;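 active = inhibition above about 40% at 20 µM, limit read from the data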;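 note: cells challenged with 10 nM apelin-13 agonist together with compound; plate controls were apelin-13 plus DMSO wells for no effect and DMSO wells lacking apelin-13 for full effect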
APJ agonist: agonists of human APJ apelin receptor; CHO-K1 APJ PathHunter beta-arrestin, luminescence; 0% DMSO wells, 100% apelin; activation, % at 20 µM; hit rate 0.11% among 330,000; AID 2520;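 active = activation more than six SD over the plate average, tested at 20 µM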;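 note: 0% = DMSO alone and 100% = apelin-13 at 10 nM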
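Test system: CHO-K1 APJ beta-arrestin complementation cell line. Amount: cell density 1000 per well. Controls: DMSO negative, 10 nM Apelin-13 positive. Signal: luminescent beta-gal fragment complementation, chemiluminescent substrate. Read-out basis: agonist-driven arrestin binding to APJ. Timing: compound stimulation 90 min at 25 °C, detection 60 min.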
CXCR6 inh: inhibitors of human CXCR6 receptor. hit rate 0.36% among 360,000. O00574. AID 602244. inhibition, % at 20 µM. CHO-K1 PathHunter CXCR6 beta-arrestin, luminescence; in the data active = inhibition above about 34%, passing the limit was not always enough;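 note: antagonist mode with CXCL16 agonist at 10 nM final; 0% = 10 nM CXCL16 with DMSO and 100% = unstimulated wells without agonist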
EBI2 antag conf: confirmation of human EBI2 receptor antagonists | EBI2 beta-arrestin luminescence, 7a,25-OHC antagonism | shares compounds with EBI2 block | hit rate 29% among 2,400 | inhibition, % at 5 µM;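 active = inhibition of at least 50%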
EBI2 agonist: counter-screen for EBI2 antagonists: EBI2 agonist activity. EBI2-expressing cells, agonist mode, luminescence, 60 min; 0% vehicle, 100% 7α,25-dihydroxycholesterol control. shares compounds with EBI2 block. 2,400 tested, under 10 active. activation, % at 5 µM;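 active = activation of at least 50%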
bGal counter: counter-screen for EBI2 antagonists: E. coli beta-galactosidase inhibition; shares compounds with EBI2 block; purified beta-galactosidase, luminescent Galacton Star, 15 min; inhibition, % at 5 µM; hit rate 1% among 2,400; AID 652176;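 active = replicate-average signal at least 3 plate SD below neutral wells, shown as high inhibition, flagging enzyme-inhibiting false positives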;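 note: 0% = DMSO wells with enzyme and 100% = wells lacking enzyme; higher means stronger loss of beta-gal luminescence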
Active calls of the source: *; . = no result given. Hits are enriched below; roughly 1.5% of the tested compounds scored in any of these assays.

SMILES	CCR6 antagonist	EBI2 block	APJ antagonist	APJ agonist	CXCR6 inh	EBI2 antag conf	EBI2 agonist	bGal counter
Cc1c(C(=O)Nc2ccccc2)sc2nc[nH]c(=O)c12	3.0	-2.3	10.8	-2.2	-4.3	.	.	.
CCc1ccc(NC(=S)Nc2cccc(OC)c2)cc1	6.2	49.8*	-4.8	-4.8	9.0	20.9	2.2	3.7
COc1ccc(OCc2nnc(SCC(=O)N3c4ccccc4Sc4ccc(Cl)cc43)o2)cc1	3.9	66.4*	4.1	0.2	-1.4	54.1*	0.8	-1.0
Cc1ccc(-n2c(Cc3cccn3C)nnc2SCC(=O)NCc2ccc3c(c2)OCO3)cc1	-5.9	45.2*	-1.8	-2.8	8.6	37.3	0.9	-4.0
COCCCN1C(=O)C(CC(=O)NC2CC2)CC(C(=O)N2CCOCC2)=C1C (stereo unspecified)	.	-4.6	.	.	-9.1	.	.	.
COc1cc(-c2c(CCO)sc3ccccc23)cc(OC)c1OC	.	9.8	.	.	9.4	.	.	.
COc1cccc(C(=O)Nc2sc(C(C)C)cc2C(N)=O)c1OC	12.8	16.7	10.0	-0.4	-0.5	.	.	.
CC1(C)C2CCC1(C)C(NC(=O)/C=C/c1ccccc1)C2 (stereo unspecified)	10.0	46.3*	-1.1	-1.7	-0.7	43.3	0.1	1.6
O=C(COc1ccc(Cl)cc1)N1CCN(c2ncccn2)CC1	-14.0	72.6*	-21.5	-4.9	-3.4	58.1*	2.0	-1.8
Cc1cc(Cl)cc(C)c1OCC(=O)N1CCN(c2ncccn2)CC1	2.8	75.7*	-1.2	-0.8	4.8	42.2	-1.5	-15.7
O=C(COc1ccc2ccccc2c1)N1CCN(C(=O)c2ccco2)CC1	8.1	72.5*	-0.7	-3.4	-11.8	49.7	-0.8	-6.3
O=C(C[n+]1ccccn1)c1ccccc1	-0.1	2.1	9.7	-4.8	-0.6	.	.	.
CCCc1c(OCCCOc2ccc(OCC(=O)O)cc2)ccc(C(C)=O)c1O	7.0	-1.2	4.2	-3.4	5.0	.	.	.
Cc1nc2scc(-c3ccccc3)c2c(=O)n1N	6.8	-1.2	-4.1	-1.4	3.5	.	.	.
O=C(c1cc2ccccc2o1)N1CCN(S(=O)(=O)c2ccc(F)c(F)c2F)CC1	1.2	88.8*	-8.9	-3.3	8.4	71.2*	1.3	2.8
O=C(CCc1c[nH]c2ccccc12)NCCc1ccc(Cl)cc1	16.3	49.2*	-9.4	-2.4	-16.5	29.4	0.0	7.0
O=C(CCN1C(=O)c2ccccc2S1(=O)=O)Nc1cccc(F)c1	4.8	5.0	11.2	-2.5	-1.8	.	.	.
Cc1ccc(C2(C)NC(=O)N(CC(=O)NNC(=O)c3ccccc3)C2=O)cc1 (stereo unspecified)	-5.1	-7.1	-66.7	0.4	4.0	.	.	.
CC(CCC(=O)NN)C1CCC2C3CCC4CC(O)CCC4(C)C3CCC12C (stereo unspecified)	5.6	13.9	.	.	0.0	.	.	.
CCOC(=O)C1CCN(C(=O)COc2ccc(Br)cc2)CC1	6.9	74.6*	-7.5	-2.4	-5.8	66.7*	-0.5	-11.6
NC(=O)c1cnn2c(-c3ccc(Cl)cc3Cl)ccnc12	3.8	2.2	-14.3	-1.7	-0.8	.	.	.
CCOC(=O)/C(C#N)=C/c1c(Oc2cccc(C)c2)nc2ccccn2c1=O	5.0	35.5	-5.0	0.4	5.8	.	.	.
Cc1ccc2c(CC(=O)N3CCN(S(=O)(=O)c4ccc5c(c4)OCCO5)CC3)coc2c1	-3.3	50.4*	0.9	-0.9	-0.2	13.3	-0.6	-10.3
O=C(c1cc2c(s1)-c1ccccc1OC2)N1CCN(c2ccccn2)CC1	13.8	44.7*	-54.8	-3.4	2.7	33.8	0.0	-7.1
C#CCOCCOCCOCCNc1nc(N2CCOCC2)nc(N2CCN(C(=O)CCCCCCCCCCNC(=O)[C@@H]([C@H](C)CC)n3cc(CCCCCN)nn3)CC2)n1	13.4	-6.1	13.8	0.5	1.0	.	.	.
Cc1cc(S(=O)(=O)NCCCN2CCOCC2)c(C)cc1Cl	10.3	-14.0	14.7	4.0	-2.2	.	.	.
